Hsp70 act – Hsp70 transcriptional activators, primary screen, cell-based, HeLa, Hsp70 promoter luciferase, luminescence, 10 µM | HeLa Hsp70 promoter luciferase reporter; scaled: vehicle 0, proteasome-inhibitor control 100% | 0.04% of 200,000 active | activation, % at 10 µM;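 active = activation above the mean across all tested compounds plus 3 SD, cutoff set per campaign, cut at about 5.5% in these data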;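 note: 100% = MG132 at 30 µM as the positive control and 0% = DMSO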
Wee1 degr inh – Wee1 degradation inhibitors, primary screen, cell-based, HeLa, Wee1K328M-luciferase, luminescence. Wee1-like protein kinase (Homo sapiens), P30291. HeLa Luc-Wee1K328M stability; 100% = proteasome inhibitor MG132 effect. reporter increase, % at 5 µM. 1.2% of 220,000 active. AID 1321, 2008;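 active = activation above the mean of all tested compounds plus 3 SD, set per screening run, cut at about 8.8% in these data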;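 note: cells exposed to compound for 20 h before luminescence read; 0% = DMSO alone and 100% = MG132 at 30 µM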
Target sequence (P30291 whole entry K328M): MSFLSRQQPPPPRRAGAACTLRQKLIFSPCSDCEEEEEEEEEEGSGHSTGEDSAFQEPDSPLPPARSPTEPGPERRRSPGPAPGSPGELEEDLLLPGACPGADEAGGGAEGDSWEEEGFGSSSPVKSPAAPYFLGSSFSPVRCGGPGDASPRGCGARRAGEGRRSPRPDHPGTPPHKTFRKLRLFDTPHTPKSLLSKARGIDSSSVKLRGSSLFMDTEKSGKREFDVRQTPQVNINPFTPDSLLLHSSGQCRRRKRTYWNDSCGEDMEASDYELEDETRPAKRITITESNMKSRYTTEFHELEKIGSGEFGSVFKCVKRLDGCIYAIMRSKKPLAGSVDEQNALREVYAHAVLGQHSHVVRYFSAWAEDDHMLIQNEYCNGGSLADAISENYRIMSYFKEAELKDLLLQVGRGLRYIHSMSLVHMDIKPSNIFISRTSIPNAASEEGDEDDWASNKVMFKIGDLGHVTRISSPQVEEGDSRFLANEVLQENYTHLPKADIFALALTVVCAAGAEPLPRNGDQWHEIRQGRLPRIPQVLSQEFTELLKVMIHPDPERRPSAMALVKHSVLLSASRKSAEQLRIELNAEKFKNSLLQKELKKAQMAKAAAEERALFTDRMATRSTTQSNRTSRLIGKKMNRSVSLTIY
Pf gamet viab – late stage P. falciparum gametocyte viability inhibitors, primary screen, ATP luminescence, HTS. P. falciparum stage V gametocytes, 24 h. inhibition, % at 10.9 µM. 0.065% of 150,000 active. AID 743093, 2013;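 active = inhibition above the mean plus 3 SD of compounds within the control limits, set per campaign, cut at about 38% in these data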;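 note: 0% = DMSO wells and 100% = medium only without gametocytes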
Mdm2 ligase inh – MDM2-luciferase reporter signal enhancers, primary screen, MDM2 E3 ligase inhibitor project, cell-based, luminescence, 1536-well; E3 ubiquitin-protein ligase Mdm2 (Homo sapiens), Q00987; cell-based MDM2 ubiquitination luciferase reporter, 2 h; 0 = plate control, 100 = twice control, blank-subtracted; signal enhancement, % at 5 µM; AID 1230, 2008; 0.11% of 210,000 active;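 active = signal enhancement of 30% or more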;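 note: luminescence tracks abundance of the self-degrading MDM2-luciferase fusion protein; higher signal means inhibition of MDM2 E3 ligase activity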
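System: stable MDM2–luciferase fusion reporter cells / Input: 2000 cells seeded into each well / Schedule: 4 h settle plus 2 h compound, 37 °C / Compound: single-point 5 µM / Buffer or medium: cells held in DMEM / Benchmarks: control and blank well means / Evaluation: percent signal gain over controls, blank-subtracted / Measured by: luciferase luminescence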
The depositor's hits bear a star; . = no result shown. An excerpt weighted towards active compounds, which were near 1.3% of everything screened.

SMILES	Hsp70 act	Wee1 degr inh	Pf gamet viab	Mdm2 ligase inh
Cn1cccc1-c1nc2ccc(NC(=O)c3ccccc3)cc2[nH]1	-0.1	10.2*	-28.7	-9.9
CC(=O)c1ccc(NC(=O)COC(=O)CCN2C(=O)c3cccc([N+](=O)[O-])c3C2=O)cc1	-0.1	-1.9	.	-7.0
O=C(Nc1ccc(F)cc1)c1ccccc1S(=O)(=O)c1ccccc1[N+](=O)[O-]	-0.6	2.7	14.5	48.8*
CC1=NN(c2ccc(C)cc2)C(=O)/C1=C\C=C\c1ccccc1	-0.3	-1.6	.	51.7*
NCCCC[C@@H](C(=O)N1CCNCC1)n1cc([C@@H](N)CC(N)=O)nn1	.	.	-8.5	.
CCCNC(=S)N1CCC(NC(=O)C2CCCCC2)CC1	0.1	10.5*	.	-36.9
Cn1nc([N+](=O)[O-])nc1N1CCOCC1	-0.5	0.8	-12.4	4.4
C/C=C/c1ccc(OCCCCOc2c(OC)cccc2OC)c(OC)c1	-0.2	14.7*	-14.4	0.1
O=C(O)c1ccccc1S	-0.2	11.8*	.	.
CC(C)(C)Cc1nnc(NC(=O)CCc2ccccc2)s1	.	.	20.7	.
COc1ccc(CCCc2nc3ccccc3[nH]2)cc1	.	9.9*	5.1	-8.1
CC(=O)c1ccc(NC(=O)CSc2ccsc2[N+](=O)[O-])cc1	0.1	0.0	-13.0	-4.6
Cc1cc(=O)oc2cc(OCC(=O)Nc3cccc(S(=O)(=O)N(C)C)c3)ccc12	-0.2	9.6*	28.5	-12.9
Cc1nccn1-c1cc(C(C)(C)C)nc2c(-c3ccccc3)cnn12	0.1	-0.9	-4.1	-0.1
COc1ccc(-c2nnc(SCC(=O)Nc3ncc(C)s3)n2-c2ccccc2)cc1OC	-0.1	9.9*	.	-25.3
O=C(N1CCOCC1)N1CCN(C(=O)N2CCOCC2)CC1	0.5	2.3	.	.
c1ccc(-c2cn(-c3ccccc3)c3ncnc(NCCCN4CCOCC4)c23)cc1	-0.3	7.1	-29.2	-11.1
O=[N+]([O-])c1cccnc1Oc1ccc(C2SCCS2)cc1	.	1.6	-6.3	-2.0
COc1ccc(C(=O)Nc2c(Cl)cc(Cl)cc2C(=O)N2CCOCC2)cc1	0.3	8.9*	-6.7	0.9
O=C(NCc1ccccn1)C(=O)C1C(=O)Nc2ccccc21 (centres undefined)	0.1	9.5*	-5.8	-0.5
COC(=O)C(OC(=O)c1ccccc1)C(C)Br (centres undefined)	.	.	1.6	.
COCCNC(=O)c1ccccc1NC(=O)COc1ccccc1	-0.1	-0.3	-5.0	1.6
O=C(Nc1ccc(N2CCN(C(=O)c3ccccc3)CC2)c(Cl)c1)c1ccc(Br)o1	-0.4	0.4	.	-15.3
NS(=O)(=O)c1ccc(CCNC(=O)C2CCC(Cn3c(=S)[nH]c4ccccc4c3=O)CC2)cc1 (centres undefined)	-0.4	-1.5	.	1.2
O=C(CSc1nnc(-c2cccnc2)n1C1CCCCC1)NC1CCCCC1	0.0	2.4	-9.2	35.6*
SMILES	Hsp70 act	Wee1 degr inh	Pf gamet viab	Mdm2 ligase inh
COc1cc(/C=C2\SC(=S)N(N3CCOCC3)C2=O)ccc1O	.	9.0*	-9.0	.
Cn1c(CCCOc2ccc(Cl)cc2Cl)nnc1SCC(=O)Nc1nccs1	-0.3	-1.1	-4.0	-11.0
Cc1ccc(NC(=O)c2[nH]cnc2C(=O)NN)cc1	-0.1	-0.3	39.6*	-6.8
COc1ccc2nc3cccc(OC)c3nc2c1	-0.1	2.4	-5.8	-2.0
CCc1nc2oc3ccccc3c(=O)c2c(=O)n1-c1ccc(C)cc1	.	2.8	15.7	-13.0
CCN(CC)S(=O)(=O)c1cccc(C(=O)N/N=C2\CCCC(=O)C2)c1	.	0.2	11.7	2.3
COc1ccc(N(CC(=O)Nc2cccc(C(F)(F)F)c2)S(C)(=O)=O)cc1	-0.2	0.6	8.0	0.8
CCN(CC)S(=O)(=O)c1ccc2c(c1)N(CC(=O)NCc1ccccn1)C(=O)CO2	.	-0.6	22.4	-10.9
CS(=O)(=O)N1CCN(C(=O)c2ccc(Cl)s2)CC1	0.1	0.9	28.3	-16.1
CC(C)=C1SC(N2CCN(c3cccc(C(F)(F)F)c3)CC2)=NC1=O	-0.1	-2.9	-8.7	30.3*
COC(=O)CCN(C(=O)c1ccc(C)c([N+](=O)[O-])c1)c1ccccn1	-0.3	10.0*	1.6	1.7
CCOc1cc(-c2nc(C)c(C(C)=O)n2O)ccc1OCC(=O)Nc1cccc(C)c1	-0.1	-0.3	15.0	-9.3
CCCCNC(=O)CNC(=S)N(Cc1ccccc1F)C1CCCCC1	-0.3	9.1*	5.2	-10.1
COCCCNCCOc1ccc(C(C)(C)c2ccccc2)cc1	-0.2	9.7*	-31.5	8.7
O=c1/c(=C/c2cn(-c3ccccc3)nc2-c2ccc(F)cc2)sc2nc3ccccc3n12	0.1	-1.1	.	-23.8
O=C(CN1C(=O)c2ccccc2S1(=O)=O)Nc1ccc(S(=O)(=O)N2CCCC2)cc1	-0.5	-0.1	20.4	-73.0
COC(=O)C1=C2SCC(=O)N2C(N)=C(C#N)C1	.	11.8*	-25.6	-6.7
CC1=C(C(N)=O)C(c2cccs2)NC(=O)N1 (centres undefined)	.	4.9	1.8	.
CCc1ccc2c(c1)C(O)(CC(=O)c1cccs1)C(=O)N2 (centres undefined)	0.1	9.8*	2.3	-9.9
CC(=O)C1=C(O)C(=O)N(c2ccc(C(=O)O)cc2)C1c1ccccc1 (centres undefined)	-0.5	9.2*	2.7	-38.4
CCOc1ccc(Cl)cc1C1=CC(=O)C[C@H](c2ccc(OC)cc2)C1	.	.	-4.8	.
CN(Cc1ccccc1)c1nc(-c2cccc([N+](=O)[O-])c2)nc2ccccc12	-0.3	10.7*	3.4	-3.0
Cc1onc(-c2ccccc2)c1C(=O)Nc1cc(C(F)(F)F)ccc1N1CCOCC1	0.2	2.5	.	-4.6
COC(=O)c1cc(S(=O)(=O)N2CCCC2=O)c(Cl)cc1Cl	.	.	6.2	.
C[C@H]1CN=C(N(C)C)N1CC1CCCCC1	.	.	-3.9	.
SMILES	Hsp70 act	Wee1 degr inh	Pf gamet viab	Mdm2 ligase inh
CCCOC(=O)c1ccc(O)c(OC)c1	-0.2	2.6	7.9	45.5*
Cc1cc(CC(=O)O)c2oc(-c3ccoc3)cc(=O)c2c1	.	.	-4.3	.
Cc1ccc(O)c(C(=O)/C=C/c2ccc3c(c2)OCCCO3)c1	-0.2	9.2*	-7.9	-5.4
Cc1nc(-c2ccccn2)nc(N2CCOCC2)c1Cl	.	10.2*	7.5	-12.9
S=C(NCc1cccnc1)Nc1cccc2ccccc12	-0.2	-2.1	0.5	-4.0
CCc1c(C)c(C#N)c2[nH]c3ccccc3n2c1=S	.	1.9	-3.3	-5.8
C/C=C/c1ccc(OCCCCOc2ccccc2C(C)=O)c(OC)c1	-0.3	-0.4	6.6	-12.4
CC1(C)CC(=O)C=C(NCc2cccnc2)C1	-0.3	9.3*	.	-8.1
